This is a sample that favours compounds with a hit; in the whole collection about 2.1% have one here.
CXCR6 block: CXCR6 (human) receptor inhibition | hit rate 0.36% among 360,000 | inhibition, % at 20 µM | CHO-K1 PathHunter CXCR6 beta-arrestin, luminescence | O00574; in the data active = inhibition above about 34%, passing the limit was not always enough;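 also: antagonist mode with CXCL16 agonist at 10 nM final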
Target sequence (O00574 whole entry, looked up): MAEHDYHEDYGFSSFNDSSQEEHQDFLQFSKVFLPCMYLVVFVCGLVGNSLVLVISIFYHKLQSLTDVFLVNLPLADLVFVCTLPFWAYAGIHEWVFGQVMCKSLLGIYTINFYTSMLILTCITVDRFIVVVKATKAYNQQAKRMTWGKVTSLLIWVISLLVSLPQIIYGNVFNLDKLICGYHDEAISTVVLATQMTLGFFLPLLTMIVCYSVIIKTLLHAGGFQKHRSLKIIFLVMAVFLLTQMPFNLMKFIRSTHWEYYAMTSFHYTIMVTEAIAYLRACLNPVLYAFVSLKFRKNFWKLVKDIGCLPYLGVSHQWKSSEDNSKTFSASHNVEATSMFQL
APJ antag: antagonists of human APJ apelin receptor; CHO-K1 APJ beta-arrestin complementation, luminescence; AID 2521; hit rate 0.32% among 330,000; P35414; inhibition, % at 20 µM;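 active = inhibition above about 40% at 20 µM, limit read from the data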;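 also: cells challenged with 10 nM apelin-13 agonist together with compound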
m5-HT2A agonist: mouse HTR2A agonism via beta-arrestin recruitment | P35363 | CHO-K1 mHTR2A beta-arrestin complementation, luminescence; percent of 30 µM serotonin response | activation, % at 7.6 µM | hit rate 0.66% among 360,000 | AID 624169;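 active = activation above a run cutoff, the mean activation of all tested compounds plus 3 SD, cut at about 14% in these data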
EBI2 block: antagonists of human EBI2 receptor; EBI2 beta-arrestin recruitment, luminescence, 7a,25-OHC stimulated; inhibition, % at 5 µM; hit rate 0.81% among 360,000; AID 651636; in the data active = inhibition above about 38%;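 also: enzyme fragment complementation signal reports receptor beta-arrestin coupling in cells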
CCR6 antag: blocks CCL20-driven beta-arrestin recruitment at human CCR6 | AID 493098 | inhibition, % at 20 µM | hit rate 0.49% among 340,000 | P51684 | CHO-K1 CCR6 PathHunter beta-arrestin, luminescence, CCL20-stimulated;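 active = compounds whose inhibition of the agonist-driven luminescence signal at 20 µM reaches about 50%, limit read from the data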;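 also: cells stimulated with CCL20 at 14 nM final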
APJ agonist: activates the human apelin receptor APJ | AID 2520 | P35414 | hit rate 0.11% among 330,000 | activation, % at 20 µM | CHO-K1 APJ PathHunter beta-arrestin, luminescence; 0% DMSO wells, 100% apelin;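 active = activation more than six SD over the plate average, tested at 20 µM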
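Incubation: overnight seeding, 90 min compound at 25 °C, 1 h detection; test system: PathHunter CHO-K1 APJ (AGTRL-1) beta-arrestin reporter cells; amount: 1000 cells/well; doses: one dose, 20 µM compound, 1% DMSO; measured by: beta-gal luminescence; measure: agonist-driven arrestin binding to APJ; benchmarks: negative DMSO alone, positive Apelin-13 at 10 nM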
EBI2 conf: EBI2 (human) antagonism, single concentration confirmation; EBI2 beta-arrestin luminescence, 7a,25-OHC antagonism; shares compounds with EBI2 block; hit rate 29% among 2,400; AID 651997; inhibition, % at 5 µM;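 active = inhibition of at least 50%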
EBI2 agonist: EBI2 agonism counter-screen; shares compounds with EBI2 block; EBI2-expressing cells, agonist mode, luminescence, 60 min; 0% vehicle, 100% 7α,25-dihydroxycholesterol control; activation, % at 5 µM; 2,400 tested, under 10 active; AID 652000;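 active = activation of at least 50%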
bGal cs: beta-galactosidase inhibition counter-screen; hit rate 1% among 2,400; purified beta-galactosidase, luminescent Galacton Star, 15 min; shares compounds with EBI2 block; inhibition, % at 5 µM;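 active = replicate-average signal at least 3 plate SD below neutral wells, shown as high inhibition, flagging enzyme-inhibiting false positives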;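 also: higher means stronger loss of beta-gal luminescence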
Large screens that a line does not name were inactive (follow-up assays come after a bar, where shown).

COc1ccc(S(=O)(=O)N2CCOCC2)cc1C(=O)N1CCCCC1	none
O=C(c1nn2c(C(F)(F)F)cc(-c3ccco3)nc2c1Br)N1CCCc2ccccc21	none
COc1ccc(CCC(=O)NCCc2ccc(Cl)cc2)cc1	EBI2 block 43.0 | EBI2 conf inactive | EBI2 agonist inactive | bGal cs inactive
O=C(NC1CCCC1)C1CCN(C(=O)c2ccc(-c3ccccc3)cc2)CC1	EBI2 block 49.4 | EBI2 conf inactive | EBI2 agonist inactive | bGal cs inactive
OC(COc1ccccc1)CN1CCN(c2ccccc2)CC1 (stereo unspecified)	none (no result: APJ antag, APJ agonist)
CCN(CC)CCSc1nnc2c3ccccc3n(Cc3ccccc3)c2n1	EBI2 block 54 | EBI2 conf inactive | EBI2 agonist inactive | bGal cs inactive
CC1CN(c2cnn(C(C)C)c(=O)c2Cl)CC(C)O1 (stereo unspecified)	none
O=C(c1ccc(Cl)c(Cl)c1)c1cc(-c2ccccn2)c(N2CCOCC2)s1	EBI2 block 64.8 | EBI2 conf inactive | EBI2 agonist inactive | bGal cs inactive
CCOc1cc(/C=N/NC(=O)c2nnn(-c3nonc3N)c2C)ccc1OCc1ccc(C)cc1	EBI2 block 54.0 (no result: APJ antag, CCR6 antag, APJ agonist) | EBI2 conf 51.0 | EBI2 agonist inactive | bGal cs inactive
O=C1OC(c2ccccc2)Cc2cc(C(=O)N3CCN(c4ccc(F)cc4)CC3)ccc21 (stereo unspecified)	EBI2 block 90.0 | EBI2 conf 58.1 | EBI2 agonist inactive | bGal cs inactive
Cc1ccc(NC(=O)N2CCC(c3ccccc3)C2)cc1C (stereo unspecified)	EBI2 block 72.9 | EBI2 conf 62.8 | EBI2 agonist inactive | bGal cs inactive
CN(Cc1ccccc1)C(=O)COc1ccc2ccccc2c1	EBI2 block 90.1 | EBI2 conf 86.5 | EBI2 agonist inactive | bGal cs inactive
COc1ccc(N2CCN(C(=O)c3cc4c(C)nc5ccccc5c4o3)CC2)cc1	EBI2 block 53.8 | EBI2 conf inactive | EBI2 agonist inactive | bGal cs inactive
Cc1cccc(C)c1N1C(=O)c2ccccc2NC(=O)C1C(=O)Nc1ccc2c(c1)OCCO2 (stereo unspecified)	none (no result: CXCR6 block, APJ antag, CCR6 antag, APJ agonist)
CCC[N+](CC#Cc1ccccc1)(CCC)CC(=O)OC	none
CC(C)CC1C(=O)N(Cc2cn(CC3CCCCC3)nn2)CCS(=O)(=O)N1Cc1ccc(-c2ccncc2)cc1 (stereo unspecified)	none (no result: APJ antag, CCR6 antag, APJ agonist)
Cc1ccc(OCC(=O)N2CCN(C(=O)c3cccs3)CC2)cc1	EBI2 block 60 | EBI2 conf inactive | EBI2 agonist inactive | bGal cs inactive
CCOC(=O)c1cnc2cc(Cl)c(OC)cc2c1NCC1CCCO1 (stereo unspecified)	EBI2 block 41.4 | EBI2 conf inactive | EBI2 agonist inactive | bGal cs inactive
O=C1NN(c2ccc(Cl)cc2)C(=O)/C1=C\c1ccc(-c2cccc(C(=O)O)c2)o1	none (no result: APJ antag, APJ agonist)
Cc1ccc(/C=C/C(=O)NC(=S)N2CCN(C)CC2)cc1	EBI2 block 55.1 | EBI2 conf inactive | EBI2 agonist inactive | bGal cs inactive
CCC(C)c1ccccc1NC(=O)COc1ccc(-n2cnnn2)cc1 (stereo unspecified)	none
CCc1ccc(CN(Cc2cccnc2)C(=O)/C=C/c2ccc(OC)cc2)cc1	EBI2 block 61.9 | EBI2 conf inactive | EBI2 agonist inactive | bGal cs inactive
CCOC(=O)C1CCN(C(=O)c2cc3ccc(OC)cc3[nH]2)CC1	EBI2 block 38.5 | EBI2 conf inactive | EBI2 agonist inactive | bGal cs inactive
COc1ccc2[nH]c(=O)c(C(c3nnnn3C3CCCC3)N(C)C3CCCCC3)cc2c1 (stereo unspecified)	EBI2 block 62 | EBI2 conf inactive | EBI2 agonist inactive | bGal cs inactive
C[C@@H](C(=O)Nc1ccc2ccccc2c1)[C@H]1C[C@]1(C)[C@H](NC(=O)c1cccnc1)c1ccccc1	none (no result: CXCR6 block, m5-HT2A agonist, EBI2 block)
O=C1OCCC1Sc1nnc(-c2ccccc2Cl)n1Cc1ccccc1 (stereo unspecified)	EBI2 block 53 | EBI2 conf inactive | EBI2 agonist inactive | bGal cs inactive
Cc1cccc(C)c1-n1nnnc1C(c1ccnc2ccccc12)N1CCCC1 (stereo unspecified)	none (no result: APJ antag, CCR6 antag, APJ agonist)
c1ccc(NCc2nnc3n2CCCCC3)cc1	none
FC(F)(F)Oc1ccccc1C(c1nnnn1C1CCCC1)N1CCN(C/C=C/c2ccccc2)CC1 (stereo unspecified)	EBI2 block 64 (no result: APJ antag, CCR6 antag, APJ agonist) | EBI2 conf inactive | EBI2 agonist inactive | bGal cs inactive
CCOC(=O)c1nnc2cc(-c3ccccc3)nn2c1C	none
Cc1ccc(C(=O)NCCNS(=O)(=O)c2ccccc2)cn1	none
Cc1ccc(Cl)cc1N1CCN(C(=O)c2cc3c(=O)[nH]c4ccccc4c3n2C)CC1	EBI2 block 72.9 | EBI2 conf 63.2 | EBI2 agonist inactive | bGal cs inactive
CC[N+]1(C)[C@@H]2CC[C@H]1CC(OC(=O)[C@H]1CCC(C(=O)OC3C[C@H]4CC[C@@H](C3)[N+]4(C)CC)(c3ccccc3)c3ccccc31)C2 (stereo partly specified)	none
COc1ccc2cc(C(c3nnnn3C3CCCC3)N3CCCCCC3)c3nnnn3c2c1 (stereo unspecified)	EBI2 block 60 | EBI2 conf inactive | EBI2 agonist inactive | bGal cs inactive
Cc1noc(C)c1C(=O)Nc1ccc(C#N)cc1	none
COc1ccc(C2=C(N)c3ccccc3C2=O)cc1	none
Cc1ccc(/C=N/NC(=O)Cc2cccn2C)cc1	EBI2 block 46 | EBI2 conf inactive | EBI2 agonist inactive | bGal cs inactive
Cc1ccc(Nc2cc(Cl)nc(N)n2)c([N+](=O)[O-])c1	none (no result: APJ antag, APJ agonist)
Nc1nn(-c2ccccc2)c(N)c1N=Nc1ccccc1	none
Cc1ccccc1Nc1c([N+](=O)[O-])ccc2c1=NC1(CCCCC1)N=2	EBI2 block 56.1 | EBI2 conf inactive | EBI2 agonist inactive | bGal cs inactive
O=C1NCCN1CCNc1nc(NCC2CC2)nc2cc(-c3ccccc3)sc12	none (no result: APJ antag, CCR6 antag, APJ agonist)
O=C(O)c1ccc2c(c1)CC(c1ccccc1)OC2=O (stereo unspecified)	none
CC(=O)NC(c1ccccc1)c1cc(Cl)c2cccnc2c1O (stereo unspecified)	none
Cn1c2ccc(F)cc2c2nnc(SCCN3CCCCC3)nc21	none

Screens from PubChem BioAssay.
